Key:
Homo sapiens [1] = species on record: Homo sapiens; experiment: Selectivity ratio of Kinact/Ki for recombinant human PAD2 expressed in Escherichia coli BL21(DE3)pLysS to Kinact/Ki for recombinant His6-tagged PAD3 (unknown origin)
Outline: (§1)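 Enzyme at 2.0 μM (PAD1, PAD2, PAD4) or 5.0 μM (PAD3) incubated at 37 °C with various inhibitor concentrations in 50 mM HEPES, 10 mM CaCl₂, 2 mM DTT, pH 7.6. Timed aliquots moved into substrate mix: 10 mM BAEE, or 10 mM BAA for PAD3. […] Selectivity ratios taken from these values.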

Homo sapiens [2] = species on record: Homo sapiens; experiment: Selectivity ratio of Kinact/Ki for recombinant His6-tagged PAD1 (unknown origin) to Kinact/Ki for recombinant full length N-terminal GST-tagged human PAD4 expressed in Escherichia coli Rosetta cells; outline: as §1
Homo sapiens [3] = species on record: Homo sapiens; experiment: Selectivity ratio of Kinact/Ki for recombinant His6-tagged PAD3 (unknown origin) to Kinact/Ki for recombinant full length N-terminal GST-tagged human PAD4 expressed in Escherichia coli Rosetta cells; outline: as §1
Homo sapiens [4] = species on record: Homo sapiens; experiment: Selectivity ratio of Kinact/Ki for recombinant human PAD2 expressed in Escherichia coli BL21(DE3)pLysS cells to Kinact/Ki for recombinant full length N-terminal GST-tagged human PAD4 expressed in Escherichia coli Rosetta cells; outline: as §1
Homo sapiens [5] = species on record: Homo sapiens; experiment: Selectivity ratio of Kinact/Ki for recombinant full length N-terminal GST-tagged human PAD4 expressed in Escherichia coli Rosetta to Kinact/Ki for recombinant His6-tagged PAD3 (unknown origin); outline: as §1
Homo sapiens [6] = species on record: Homo sapiens; experiment: Selectivity ratio of Kinact/Ki for recombinant His6-tagged PAD1 (unknown origin) to Kinact/Ki for recombinant His6-tagged PAD3 (unknown origin); outline: as §1
[7] = target: Protein-arginine deiminase type-2 (Homo sapiens, UniProt Q9Y2J8); experiment: Binding affinity to human PAD2 expressed in HEK293T cells assessed as protein occupancy at 25 uM preincubated for 15 mins followed by ionomycin addition measured after 1 hr in presence of CaCl2 by RIBFA probe based SDS-PAGE analysis relative to control; format: cell-based
Outline: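 Adherent HEK293T/PAD2 cells at 80–90% confluence in HBS with 2 mM CaCl₂ at 37 °C. Inhibitor (in DMSO) added for 15 min, then ionomycin (0.5 μM final) for 1 h. Cells washed and lysed in 1% Triton X-100. Lysate (2 μg/μL) labelled with RIBFA probe (2 μM) plus 2 mM CaCl₂ for 1 h at 37 °C. Gel resolved and fluorescence scanned (~546/579 nm). PAD2 occupancy expressed relative to DMSO control.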

Chain of Protein-arginine deiminase type-2 (Q9Y2J8 whole entry): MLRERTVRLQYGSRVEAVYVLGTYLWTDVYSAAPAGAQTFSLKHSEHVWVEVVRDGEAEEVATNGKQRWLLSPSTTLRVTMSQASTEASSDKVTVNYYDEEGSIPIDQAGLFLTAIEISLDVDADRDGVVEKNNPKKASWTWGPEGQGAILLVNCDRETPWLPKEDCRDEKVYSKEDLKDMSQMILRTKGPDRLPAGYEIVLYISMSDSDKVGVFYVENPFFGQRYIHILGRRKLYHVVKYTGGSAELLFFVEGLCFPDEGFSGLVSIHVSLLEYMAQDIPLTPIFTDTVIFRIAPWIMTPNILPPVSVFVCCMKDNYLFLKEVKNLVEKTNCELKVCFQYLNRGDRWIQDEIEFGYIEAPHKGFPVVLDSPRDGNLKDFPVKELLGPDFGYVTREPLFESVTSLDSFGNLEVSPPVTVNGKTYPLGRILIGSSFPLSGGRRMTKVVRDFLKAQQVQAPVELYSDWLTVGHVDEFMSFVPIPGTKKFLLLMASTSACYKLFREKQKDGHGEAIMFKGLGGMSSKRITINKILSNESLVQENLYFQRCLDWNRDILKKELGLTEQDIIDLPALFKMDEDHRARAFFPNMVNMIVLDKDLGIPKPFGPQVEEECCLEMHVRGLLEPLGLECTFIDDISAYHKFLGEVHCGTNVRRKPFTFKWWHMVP

SMILES	Selectivity ratio (Homo sapiens [1])	Selectivity ratio (Homo sapiens [2])	Selectivity ratio (Homo sapiens [3])	Selectivity ratio (Homo sapiens [4])	Selectivity ratio (Homo sapiens [5])	Selectivity ratio (Homo sapiens [6])	Activity [7] [%]
CCn1c([C@H](CCCNC(=N)CF)NC(=O)c2ccccc2C(=O)O)nc2ccccc21	18	39	1.7	31	–	–	–
CCN1Cc2cccc(C(=O)N[C@@H](CCCNC(=N)CF)c3nc4ccccc4n3C(C)C)c2C1=O	–	10	3.4	22	–	–	–
CCOc1cccc2c1nc([C@H](CCCNC(=N)CCl)NC(=O)c1cccc3c1C(=O)NC3)n2C	–	24	2.7	30	–	–	–
COc1cccc2c1nc([C@H](CCCNC(=N)CCl)NC(=O)c1cccc3c1C(=O)NC3)n2C	3.9	–	–	–	1.3	3.9	–
COc1cccc2c1nc([C@H](CCCNC(=N)CCl)NC(=O)c1cccc3c1C(=O)N(C1CC1)C3)n2C	–	4.7	1.1	6.7	–	–	–
COc1cccc2c1nc([C@H](CCCNC(=N)CCl)NC(=O)c1cccc3c1C(=O)N(C(C)C)C3)n2C	–	3.5	1.2	4.1	–	–	–
CCn1c([C@H](CCCNC(=N)CCl)NC(=O)c2cccc3c2C(=O)NC3)nc2c(OC)cccc21	–	50	2.9	19	–	–	–
CC(C)n1c([C@H](CCCNC(=N)CF)NC(=O)c2cccc3c2C(=O)NC3)nc2ccccc21	20	–	–	–	2.4	12	–
N=C(CF)NCCC[C@H](NC(=O)c1cccc2c1C(=O)NC2)c1nc2ccccc2[nH]1	3.3	–	–	–	10	24	–
CC(C)n1c([C@H](CCCNC(=N)CCl)NC(=O)c2ccccc2C(=O)O)nc2ccccc21	–	68	3.8	38	–	–	–
COc1ccc2c(c1)nc([C@H](CCCNC(=N)CCl)NC(=O)c1cccc3c1C(=O)NC3)n2C	–	25	2.4	10	–	–	–
COc1cccc2c1nc([C@H](CCCNC(=N)CF)NC(=O)c1cccc3c1C(=O)N(C)C3)n2C	106	–	–	–	1.1	30	< 37
CCN1Cc2cccc(C(=O)N[C@@H](CCCNC(=N)CCl)c3nc4ccccc4n3C)c2C1=O	19	–	–	–	1.2	21	–
Cn1c([C@H](CCCNC(=N)CF)NC(=O)c2cccc3c2C(=O)NC3)nc2ccccc21	8.9	–	–	–	1	25	–
COc1cccc2[nH]c([C@H](CCCNC(=N)CF)NC(=O)c3cccc4c3C(=O)NC4)nc12	–	42	3.8	8	–	–	–
COc1cccc2[nH]c([C@H](CCCNC(=N)CCl)NC(=O)c3cccc4c3C(=O)NC4)nc12	–	30	6.9	11	–	–	–
Cn1c([C@H](CCCNC(=N)CF)NC(=O)c2ccccc2C(=O)O)nc2ccccc21	–	40	1.3	15	–	–	–
CC(C)n1c([C@H](CCCNC(=N)CF)NC(=O)c2ccccc2C(=O)O)nc2ccccc21	–	49	4.4	54	–	–	–
CCn1c([C@H](CCCNC(=N)CCl)NC(=O)c2ccccc2C(=O)O)nc2ccccc21	1.6	–	–	–	1.2	4.3	–
COc1ccc2[nH]c([C@H](CCCNC(=N)CCl)NC(=O)c3cccc4c3C(=O)NC4)nc2c1	3.5 to 114	–	–	95	2.2	7.3	–
CCn1c([C@H](CCCNC(=N)CCl)NC(=O)c2cccc3c2C(=O)NC3)nc2cc(OC)ccc21	–	21	4.4	16	–	–	–
CCN1Cc2cccc(C(=O)N[C@@H](CCCNC(=N)CF)c3nc4cc(OC)ccc4n3C)c2C1=O	125	–	–	–	3.8	47	–
Cn1c([C@H](CCCNC(=N)CCl)NC(=O)c2ccccc2C(=O)O)nc2ccccc21	1.9	–	–	–	1	4.3	–
CCN1Cc2cccc(C(=O)N[C@@H](CCCNC(=N)CCl)c3nc4c(OC)cccc4n3C)c2C1=O	5	–	–	–	1.3	3.9	–

SMILES	Selectivity ratio (Homo sapiens [1])	Selectivity ratio (Homo sapiens [2])	Selectivity ratio (Homo sapiens [3])	Selectivity ratio (Homo sapiens [4])	Selectivity ratio (Homo sapiens [5])	Selectivity ratio (Homo sapiens [6])	Activity [7] [%]
CCN1Cc2cccc(C(=O)N[C@@H](CCCNC(=N)CCl)c3nc4cc(OC)ccc4[nH]3)c2C1=O	–	7.8	4.1	9.1	–	–	–
COc1ccc2[nH]c([C@H](CCCNC(=N)CF)NC(=O)c3cccc4c3C(=O)NC4)nc2c1	5.4 to 114	–	–	95	3.5	13	–
CCn1c([C@H](CCCNC(=N)CF)NC(=O)c2cccc3c2C(=O)NC3)nc2cc(OC)ccc21	–	24	2.5	50	–	–	–
COc1cccc2c1nc([C@H](CCCNC(=N)CF)NC(=O)c1cccc3c1C(=O)N(C(C)C)C3)n2C	58	–	–	–	2.6	32	< 37
CCOc1cccc2c1nc([C@H](CCCNC(=N)CCl)NC(=O)c1cccc3c1C(=O)N(CC)C3)n2C	–	12	5.5	43	–	–	–
CCN1Cc2cccc(C(=O)N[C@@H](CCCNC(=N)CCl)c3nc4cc(OC)ccc4n3CC)c2C1=O	–	21	8.4	27	–	–	–
Cn1c([C@H](CCCNC(=N)CCl)NC(=O)c2cccc3c2C(=O)NC3)nc2ccccc21	–	61	2	3.1	–	–	–
CCN1Cc2cccc(C(=O)N[C@@H](CCCNC(=N)CCl)c3nc4c(OC)cccc4n3CC)c2C1=O	–	31	3.4	27	–	–	–
CCOc1cccc2c1nc([C@H](CCCNC(=N)CF)NC(=O)c1cccc3c1C(=O)N(CC)C3)n2C	–	8.9	1	26	–	–	–
CCN1Cc2cccc(C(=O)N[C@@H](CCCNC(=N)CCl)c3nc4ccccc4n3C(C)C)c2C1=O	–	11	2	6.8	–	–	–
CCN1Cc2cccc(C(=O)N[C@@H](CCCNC(=N)CF)c3nc4c(OC)cccc4[nH]3)c2C1=O	–	107	12	32	–	–	–
CCN1Cc2cccc(C(=O)N[C@@H](CCCNC(=N)CCl)c3nc4ccccc4n3CC)c2C1=O	–	18	2.1	14	–	–	–
CCN1Cc2cccc(C(=O)N[C@@H](CCCNC(=N)CF)c3nc4ccccc4n3C)c2C1=O	–	6.1	1.9	11	–	–	–
CCN1Cc2cccc(C(=O)N[C@@H](CCCNC(=N)CCl)c3nc4ccccc4[nH]3)c2C1=O	1.5	–	–	–	1.4	4.3	–
N=C(CCl)NCCC[C@H](NC(=O)c1cccc2c1C(=O)NC2)c1nc2ccccc2[nH]1	2.3	–	–	–	2.1	6.5	–
CCn1c([C@H](CCCNC(=N)CCl)NC(=O)c2cccc3c2C(=O)NC3)nc2ccccc21	–	10	1.8	4.8	–	–	–
CCN1Cc2cccc(C(=O)N[C@@H](CCCNC(=N)CF)c3nc4cc(OC)ccc4[nH]3)c2C1=O	–	4.4	3.6	6.3	–	–	–
CCN1Cc2cccc(C(=O)N[C@@H](CCCNC(=N)CCl)c3nc4c(OC)cccc4[nH]3)c2C1=O	–	5	1	2.3	–	–	–
CCN1Cc2cccc(C(=O)N[C@@H](CCCNC(=N)CCl)c3nc4cc(OC)ccc4n3C)c2C1=O	–	37	9.3	32	–	–	–
CCN1Cc2cccc(C(=O)N[C@@H](CCCNC(=N)CF)c3nc4c(OC)cccc4n3CC)c2C1=O	–	28	2	40	–	–	–
COc1cccc2c1nc([C@H](CCCNC(=N)CCl)NC(=O)c1cccc3c1C(=O)N(C)C3)n2C	–	6.8	2.2	11	–	–	–
CCN1Cc2cccc(C(=O)N[C@@H](CCCNC(=N)CF)c3nc4cc(OC)ccc4n3CC)c2C1=O	–	28	2.7	70	–	–	–
CC(C)n1c([C@H](CCCNC(=N)CCl)NC(=O)c2cccc3c2C(=O)NC3)nc2ccccc21	–	27	3.2	8	–	–	–

From ChEMBL document CHEMBL4177546, “Development of a Selective Inhibitor of Protein Arginine Deiminase 2” (J Med Chem, 2017)
